Laboratory results taken from ChEMBL document CHEMBL3751835, “Discovery of the imidazole-derived GPR40 agonist AM-3189” (Bioorg Med Chem Lett, 2016).
The source made the active and inactive calls. The calls are words filed in the database; no cut-off is given here.

Tests used:
[1] = Clearance in mouse at 1 mg/kg, iv; format: ADME, organism-based; conditions: in vivo
How it was run: (§1)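 Oral doses given as a suspension in aqueous 1% Tween 80 in 1% methylcellulose; IV doses formulated in 10% N,N-dimethylacetamide, 10% ethanol, 30% propylene glycol, 50% sterile water. Animals per species: mouse n = 2 (plasma from two mice at each time point), rat n = 2, dog n = 3, cynomolgus monkey n = 3.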

[2] = Clearance in dog at 0.5 mg/kg, iv; format: ADME, organism-based, Canis lupus familiaris; conditions: in vivo; how it was run: as §1
[3] = Clearance in cynomolgus monkey at 0.5 mg/kg, iv; format: ADME, organism-based, Macaca fascicularis; conditions: in vivo; how it was run: as §1
[4] = Half life in rat at 0.5 mg/kg, iv; format: ADME, organism-based; conditions: in vivo; how it was run: as §1
[5] = Half life in dog at 0.5 mg/kg, iv; format: ADME, organism-based, Canis lupus familiaris; conditions: in vivo; how it was run: as §1
[6] = Half life in cynomolgus monkey at 0.5 mg/kg, iv; format: ADME, organism-based, Macaca fascicularis; conditions: in vivo; how it was run: as §1
[7] = Volume of distribution at steady state in mouse at 1 mg/kg, iv; format: ADME, organism-based; conditions: in vivo, read-out: Vdss; how it was run: as §1
[8] = Volume of distribution at steady state in dog at 0.5 mg/kg, iv; format: ADME, organism-based, Canis lupus familiaris; conditions: in vivo, read-out: Vdss; how it was run: as §1
[9] = Volume of distribution at steady state in cynomolgus monkey at 0.5 mg/kg, iv; format: ADME, organism-based, Macaca fascicularis; conditions: in vivo, read-out: Vdss; how it was run: as §1
[10] = Oral bioavailability in mouse at 5 mg/kg; format: ADME, organism-based; conditions: in vivo; how it was run: as §1
[11] = Oral bioavailability in dog at 2 mg/kg; format: ADME, organism-based, Canis lupus familiaris; conditions: in vivo; how it was run: as §1
[12] = Oral bioavailability in cynomolgus monkey at 5 mg/kg; format: ADME, organism-based, Macaca fascicularis; conditions: in vivo; how it was run: as §1
[13] = Cmax in mouse at 5 mg/kg, po; format: ADME, organism-based; design: dose 5 mg/kg, route oral; conditions: in vivo; how it was run: as §1
[14] = Cmax in cynomolgus monkey at 5 mg/kg, po; format: ADME, organism-based, Macaca fascicularis; design: dose 5 mg/kg, route oral; conditions: in vivo; how it was run: as §1
MDR1 [15] = test: Permeability across apical to basolateral side in MDCK cells expressing MDR1; format: ADME, cell-based, Canis lupus familiaris; conditions: dog, read-out: permeability
MDR1 [16] = test: Permeability across basolateral to apical side in MDCK cells expressing MDR1; format: ADME, cell-based, Canis lupus familiaris; conditions: dog, read-out: permeability
MDR1 [17] = test: Efflux ratio of permeability from basolateral to apical over apical basolateral side in MDCK cells expressing MDR1; format: ADME, cell-based, Canis lupus familiaris; conditions: dog
Pancreatic islet = test: Induction of glucose-stimulated insulin release in human GPR40 knock-in mouse pancreatic islets by insulin ELISA in presence of 0.1% human serum albumin and glucose; format: functional
How it was run: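 Islets were isolated from knock-in mice in which the mouse GPR40 gene is replaced by human GPR40. Glucose-stimulated insulin secretion was measured in buffer containing 16.7 mM glucose and 0.1% human serum albumin.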

[18] = target: Free fatty acid receptor 1 (Rattus norvegicus, UniProt Q8K3T4); test: Agonist activity at rat GPR40 in presence of 0.01% human serum albumin
Chain of Free fatty acid receptor 1 (Q8K3T4 whole entry): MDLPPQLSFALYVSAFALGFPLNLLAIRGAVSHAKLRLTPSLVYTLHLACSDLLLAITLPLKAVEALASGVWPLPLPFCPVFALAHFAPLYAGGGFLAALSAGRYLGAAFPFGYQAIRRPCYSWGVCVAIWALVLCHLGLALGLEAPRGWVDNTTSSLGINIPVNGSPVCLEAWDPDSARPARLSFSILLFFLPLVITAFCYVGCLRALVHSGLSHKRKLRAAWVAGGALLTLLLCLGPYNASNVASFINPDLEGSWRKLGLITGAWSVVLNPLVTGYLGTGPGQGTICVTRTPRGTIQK

[19] = Agonist activity at dog GPR40 in presence of 0.01% human serum albumin; design: species or system Canis lupus familiaris
Canis lupus familiaris = species on record: Canis lupus familiaris; test: Agonist activity at dog GPR40 in presence of 0.01% human serum albumin relative to AMG 837
[20] = target: Free fatty acid receptor 1 (Macaca fascicularis) (UniProt Q76JV1); test: Agonist activity at cynomolgus monkey GPR40 in presence of 0.01% human serum albumin relative to AMG 837 relative to AMG 837
Chain of Free fatty acid receptor 1 (Macaca fascicularis) (Q76JV1 whole entry): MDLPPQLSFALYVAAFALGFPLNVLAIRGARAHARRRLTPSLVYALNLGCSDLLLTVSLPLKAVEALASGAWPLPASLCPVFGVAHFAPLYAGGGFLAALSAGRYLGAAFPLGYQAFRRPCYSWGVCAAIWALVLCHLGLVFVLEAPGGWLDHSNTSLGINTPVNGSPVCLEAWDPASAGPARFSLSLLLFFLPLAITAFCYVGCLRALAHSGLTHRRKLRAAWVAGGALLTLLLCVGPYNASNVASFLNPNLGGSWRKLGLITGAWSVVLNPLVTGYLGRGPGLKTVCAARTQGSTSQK

Mus musculus [21] = test: Reduction of blood glucose AUC in human islet transplanted nude chimeric mouse at 1 and 10 mg/kg, po administered 1 hr prior to glucose challenge by OGTT; format: functional, organism-based
How it was run: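 Nude mice had their endogenous pancreatic β-cells ablated with streptozotocin and were rescued to euglycemia by human islets transplanted under the kidney capsule. Compound was dosed before a glucose challenge, and the glucose AUC was determined.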

Mus musculus [22] = test: Reduction of blood glucose AUC in human GPR40 knock-in chimeric mouse at 30 mg/kg, po administered 1 hr prior to glucose challenge by OGTT; format: functional, organism-based
How it was run: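 Female human GPR40 knock-in mice, 28 weeks old, fasted 6 h, then dosed by oral gavage with compound formulated in 1% methylcellulose, 1% Tween-80. Glucose 2 g/kg was given by oral gavage 1 h after the drug. Blood glucose was read from tail-vein samples at several time points with a glucometer.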

[23] = Ratio of drug level in brain to plasma in rat at 5 mg/kg, po after 3 hrs; format: ADME, organism-based
[24] = target: T1, Peroxisome proliferator-activated receptor alpha (Homo sapiens) (UniProt Q07869); test: Activity at PPARalpha (unknown origin) by cell based assay
T1 sequence (whole entry): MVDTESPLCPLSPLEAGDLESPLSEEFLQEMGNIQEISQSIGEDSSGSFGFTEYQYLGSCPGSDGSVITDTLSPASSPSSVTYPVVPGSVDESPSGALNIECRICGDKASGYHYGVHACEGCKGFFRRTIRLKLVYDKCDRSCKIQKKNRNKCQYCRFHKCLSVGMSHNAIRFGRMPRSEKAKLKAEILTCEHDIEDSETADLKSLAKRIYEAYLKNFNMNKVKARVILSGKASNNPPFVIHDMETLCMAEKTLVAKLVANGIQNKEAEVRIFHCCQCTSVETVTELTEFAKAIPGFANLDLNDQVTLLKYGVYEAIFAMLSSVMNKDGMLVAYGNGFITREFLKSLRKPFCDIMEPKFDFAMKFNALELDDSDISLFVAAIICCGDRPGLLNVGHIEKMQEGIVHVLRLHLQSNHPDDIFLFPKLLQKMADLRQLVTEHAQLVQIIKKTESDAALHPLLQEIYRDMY

[25] = target: T2, Peroxisome proliferator-activated receptor gamma (Homo sapiens) (UniProt P37231); test: Activity at PPARgamma (unknown origin) by cell based assay
T2 sequence (whole entry): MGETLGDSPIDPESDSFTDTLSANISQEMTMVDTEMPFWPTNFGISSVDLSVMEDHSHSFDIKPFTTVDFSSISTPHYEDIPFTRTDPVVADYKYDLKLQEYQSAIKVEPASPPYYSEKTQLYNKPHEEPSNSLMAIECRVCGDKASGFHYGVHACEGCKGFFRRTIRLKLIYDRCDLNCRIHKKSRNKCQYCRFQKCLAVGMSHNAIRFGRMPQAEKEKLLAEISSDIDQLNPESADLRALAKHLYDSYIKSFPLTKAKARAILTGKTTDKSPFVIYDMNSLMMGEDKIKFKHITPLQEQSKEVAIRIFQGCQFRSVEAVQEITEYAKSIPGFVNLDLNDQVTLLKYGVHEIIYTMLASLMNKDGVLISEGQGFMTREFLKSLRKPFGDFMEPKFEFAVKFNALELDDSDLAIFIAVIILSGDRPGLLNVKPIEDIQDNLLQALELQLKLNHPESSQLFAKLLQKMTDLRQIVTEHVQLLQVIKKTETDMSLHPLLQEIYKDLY

[26] = target: T3, Free fatty acid receptor 1 (Sus scrofa) (UniProt F1RM69); test: Agonist activity at pig GPR40 in presence of 0.01% human serum albumin
T3 sequence (whole entry): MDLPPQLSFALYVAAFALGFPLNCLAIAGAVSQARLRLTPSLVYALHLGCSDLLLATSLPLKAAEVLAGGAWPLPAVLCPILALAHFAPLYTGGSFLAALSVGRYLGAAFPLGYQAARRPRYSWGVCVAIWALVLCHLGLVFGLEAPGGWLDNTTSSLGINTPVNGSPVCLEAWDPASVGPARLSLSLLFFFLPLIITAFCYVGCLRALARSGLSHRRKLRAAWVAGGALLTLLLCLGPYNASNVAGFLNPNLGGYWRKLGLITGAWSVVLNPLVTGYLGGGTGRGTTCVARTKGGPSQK

Work on `Cc1cc(Cl)ccc1-c1cccc(COc2ccc([C@H](CC(=O)O)c3nccn3C)cc2)c1` yielded a clearance [1] of 2.83 mL/min/kg, a clearance [2] of 2.5 mL/min/kg and a clearance [3] of 4.5 mL/min/kg. For the same compound, the half-life [4] was 1.6 h, the half-life [5] was 5.1 h and the half-life [6] was 7.6 h. The Vd [7] was 0.78 L/kg, the Vd [8] was 0.58 L/kg and the Vd [9] was 1.6 L/kg. The bioavailability [10] was 100%, the bioavailability [11] was 66% and the bioavailability [12] was 34%. It also gave a Cmax [13] of 4.89 µM, a Cmax [14] of 1.19 µM and a Papp A→B (MDR1 [15]) of 1.4 ×10⁻⁶ cm/s. The Papp B→A (MDR1 [16]) was 31 ×10⁻⁶ cm/s, the efflux ratio (MDR1 [17]) was 22 and the Activity (Pancreatic islet) was “Active”. The EC50 [18] was 640 nM, the EC50 [19] was 37 nM and the Emax (Canis lupus familiaris) was 37%. For the same compound, the Emax [20] was 96%, the Activity (Mus musculus [21]) was “Active” and the Activity (Mus musculus [22]) was “Active”. For the same compound, the Kp at 3 h [23] was 0.04, the Activity [24] was “inactive” and the Activity [25] was “inactive”. The Activity [26] was “inactive”.
